Rows were chosen to be rich in hits. Some 1.4% of all compounds tested hit in one or more screens of this group.
T cell HTS: modulates CD8 T cell binding to vesicles. response (vesicle binding), % at 7 µM. AID 2052. 2C CD8+ T cell-vesicle binding, flow cytometry; stronger effect = lower value. 0.068% of 330,000 active;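 active means response, share of CD8 T cells binding vesicles, and their 90th percentile fluorescence all below set limits, cut at about 80% in these data, passing the limit was not always enough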;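 further: values below 100% mean blocked vesicle binding to the CD8+ T cells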
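incubation = binding step 1.5 h, 37 °C, antibody labelling 20 min, ice | test system = 2C mouse CD8+ T cells | read-out basis = percent CD8+ FL2 mean versus row control | controls = Peptide-free naked vesicles (low) and QL9 vesicles with 0.7% DMSO vehicle (high) | detection = flow cytometry of vesicle-bound cells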
HIF act: HIF pathway transcriptional activation; U2OS HRE-luciferase reporter, luminescence; normalized: DMSO 0%, desferrioxamine 100%; activation, % at 7.5 µM (by protocol); 0.32% of 300,000 active; AID 1910;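 active means mean activation of at least 10% of the iron chelator positive control signal, with at least half of replicates also reaching 10%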
GASC-1 inh: inhibitors of human GASC-1 (JMJD2C) demethylase. Q9H3R0. GST-JMJD2C(1-420) H3K9me3 demethylation, DELFIA europium. inhibition, % at 2.35 µM. 0.069% of 330,000 active. AID 2099;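 active means more than half of a compound's replicate wells show inhibition beyond 50%, single wells judged on their own value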;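 further: signal counts dimethyl H3K9 product captured on neutravidin plate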
Target sequence (Q9H3R0 1-420 limits assumed): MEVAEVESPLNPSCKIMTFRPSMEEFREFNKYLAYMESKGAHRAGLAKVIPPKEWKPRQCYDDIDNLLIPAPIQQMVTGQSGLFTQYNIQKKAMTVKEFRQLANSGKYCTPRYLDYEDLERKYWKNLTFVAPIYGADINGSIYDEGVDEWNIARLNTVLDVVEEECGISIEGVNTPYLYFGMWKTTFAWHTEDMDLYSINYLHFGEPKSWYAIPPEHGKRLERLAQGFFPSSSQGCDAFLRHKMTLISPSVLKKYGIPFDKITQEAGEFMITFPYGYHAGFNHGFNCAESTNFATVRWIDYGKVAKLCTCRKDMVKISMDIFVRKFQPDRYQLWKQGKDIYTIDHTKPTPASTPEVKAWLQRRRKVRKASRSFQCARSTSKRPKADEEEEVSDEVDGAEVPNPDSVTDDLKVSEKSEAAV
SUMO Mot1 rescue: blocks SUMOylation pathway, rescuing yeast Mot1-301 growth. growth rescue, % at 18.8 µM. 1% of 320,000 active. S. cerevisiae Mot1-301 growth rescue, ATP luminescence, 38.5C; percent above DMSO median, 100 means doubled;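 active means every valid replicate shows activation above 250% relative to neutral control wells; inactive means the rest, any valid replicate at or below 250%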
Numbers stand for hits; n = inactive; x = not tested or not shown; + = active, no number.

SMILES | T cell HTS | HIF act | GASC-1 inh | SUMO Mot1 rescue
COc1ccc(OC)c(CNC(=O)C2CCCN(S(=O)(=O)N3CCC(C)CC3)C2)c1 (centres undefined) | n | 24.7 | n | n
CCN(CC1COc2ccccc2O1)C(=S)Nc1ccccc1 (centres undefined) | n | n | n | n
Cc1ccc(S(=O)(=O)NNC(=O)CCC(=O)Nc2ccc(C)c(C)c2)cc1 | n | n | n | 349.7
CCOC(=O)c1c(NC(=O)C2CCCO2)sc2c1CCC2 (centres undefined) | n | n | 52 | x
CCCCn1c(=O)[nH]c(=O)c2c1nc(-c1cc(Cl)c(OC)c(OC)c1)n2C | n | n | 52 | n
O=C1NCCSC1c1ccccc1 (centres undefined) | n | n | n | n
O=C(CCC(=O)Nc1ccccc1)NNS(=O)(=O)c1ccccc1[N+](=O)[O-] | n | n | n | n
O=C(CCC1CCCN(C(=O)CCCc2ccccc2)C1)N1CCN(c2ccccn2)CC1 (centres undefined) | n | n | n | n
Cc1cc(S(=O)(=O)c2ccc([N+](=O)[O-])cn2)ccc1Br | n | n | n | 379.2
CCCc1nnc(NS(=O)(=O)c2ccc(OC)cc2)s1 | n | n | n | 774.4
O=C1C(=O)N2C(=C1C(=O)N1CCCCCC1)c1ccccc1CC21CCCC1 | n | n | n | n
Cc1ccc(C)c(OCC(=O)O/N=C(\N)c2cccc([N+](=O)[O-])c2)c1 | n | 114 | n | n
COc1ccc(C(=O)NNC(=S)NC(=O)c2cccc([N+](=O)[O-])c2)cc1 | n | n | n | n
COc1cc(C(C(=O)NC2CCCC2)N(CCO)C(=O)Cn2nnc(-c3ccc(C)o3)n2)ccc1O (centres undefined) | n | n | n | n
COc1ccc(/C(C)=N/NC(=O)c2cccc(S(=O)(=O)N3CCCC3)c2)c(O)c1 | n | 33 | n | n
CN(CC(=O)Nc1ccc(F)cc1)C(=O)Cn1cnc2ccc([N+](=O)[O-])cc2c1=O | n | x | n | n
COc1ccc(NC(=O)C2CCCN(C(=O)Nc3ccc(OC)cc3)C2)cc1 (centres undefined) | n | n | n | n
Cc1cc(C)nc(NCc2ccc(Cl)cc2)n1 | n | n | 68.1 | n
Nn1c(SCC(=O)Nc2ccc(OC(F)F)cc2)nnc(Cc2ccccc2)c1=O | n | n | n | n
Cc1cc(C)cc(NS(=O)(=O)c2csc(C(N)=O)c2)c1 | n | n | n | n
Cc1ccc(NS(=O)(=O)c2ccc(C(=O)N3CCN(c4ccccn4)CC3)cc2)cc1 | n | n | n | n
CC1(C)Cc2ccccc2C2=C(C(=O)N3CCCCCC3)C(=O)C(=O)N21 | n | n | n | 307
CC(=O)c1ccc2noc(-c3ccc(Cl)cc3)c2c1 | n | n | n | n
COc1ccc(N=C2SC(C(N)=O)CC(=O)N2CCc2ccc(OC)c(OC)c2)cc1 (centres undefined) | n | n | n | n
CCOC(=O)c1c(NC(=O)c2nn(CC)cc2Br)sc2c1CCCCC2 | n | n | n | 858
SMILES | T cell HTS | HIF act | GASC-1 inh | SUMO Mot1 rescue
COc1ccc(C(C)=NNC(=O)c2cccc(S(=O)(=O)N3CCCC3)c2)cc1 | n | x | n | n
CCN1/C(=C/C=C/c2oc3ccc(-c4ccccc4)cc3[n+]2CC)Oc2ccc(-c3ccccc3)cc21 | n | n | n | 339
CCNc1nc(Oc2ccc(F)cc2)cc(C(F)(F)F)n1 | n | n | n | 943.4
COCCNC(=O)C(=O)NCC1OCCN1S(=O)(=O)c1cc(F)ccc1F (centres undefined) | n | 17.2 | n | n
O=C(c1ccccn1)N1CCN(c2cccc(C(F)(F)F)c2)CC1 | n | n | n | 363
Cc1ccc(C(=O)CCc2ccc(N)cc2)cc1 | n | n | n | 318.1
COC(=O)CCCC1=CC2=CC(=O)C(C)(OC(=O)c3cccs3)C(=O)C2=CN1Cc1ccc2c(c1)OCO2 (centres undefined) | n | 19 | n | n
COc1ccccc1NC1CCCCC1NS(=O)(=O)c1ccccc1 (centres undefined) | n | n | n | n
CCN(CCCNC(=O)CCc1nc(-c2ccc(OC)cc2)no1)c1cccc(C)c1 | n | 143 | n | n
Cc1ccc(C)c(OC(=O)c2cncc(Br)c2)c1 | 0.0 | n | n | n
Cc1cc(C)cc(OCC(=O)OCC(=O)NC2CC2)c1 | n | x | n | n
C[C@H](C(=O)CC(=O)OC(C)(C)C)[C@H](O)c1ccccc1 | n | n | n | n
CCN(CC)c1ccc(/C=N/NC(=O)c2c(Cl)cnn2C)c(O)c1 | n | 14.9 | n | n
Cc1cc(OCC(=O)Nc2ccc(CN3CCOCC3)cc2)c2c(C)c(C)c(=O)oc2c1 | n | n | n | 305
COCCN(C(=O)c1cc(Cl)ccn1)c1c(N)n(Cc2ccccc2)c(=O)[nH]c1=O | n | x | x | x
Cc1cccc(OCC(=O)NCC(=O)N/N=C/c2c(C)[nH]c3ccccc23)c1 | n | n | n | n
CC(=O)NC12CC3CC(C1)CC(C(=O)NCc1ccc(C)cc1)(C3)C2 | n | n | n | n
CCN(C(=O)c1ccc(Cl)c(S(=O)(=O)Nc2c(C)n(C)n(-c3ccccc3)c2=O)c1)c1ccccc1 | n | x | n | n
CC1C(=O)N(Cc2ccc([N+](=O)[O-])cc2)c2ccccc2N1C(=O)C1CC1 (centres undefined) | n | n | 60 | n
CCOC(=O)c1c(NC(=O)CNCC(O)CO)sc(C)c1C (centres undefined) | n | n | n | 295
COc1cccc(/C=N/Nc2ncnc(Cl)c2N)c1O | n | n | n | n
COc1ccc(C(=O)NC(=S)Nc2ccc(CN3CCOCC3)cc2)cc1Cl | n | n | n | n
CC(C)C1C(c2ccccc2)N(C)C(c2ccccc2)CC1(O)c1ccccc1 (centres undefined) | n | n | n | 379
CCOC(=O)c1ccc(NC(=O)c2nn(CC)cc2Br)cc1 | n | n | n | 349
CCC(C)NC(=S)Nc1ccccc1 (centres undefined) | x | n | n | x
SMILES | T cell HTS | HIF act | GASC-1 inh | SUMO Mot1 rescue
CCCCC(=O)NC(c1ccc(N(C)C)cc1)c1ccc2cccnc2c1O (centres undefined) | n | 88.6 | n | n
CCCC(=O)NC(c1ccc2c(c1)OCO2)c1cc(Cl)c2cccnc2c1O (centres undefined) | n | 12 | n | x
CC(N)c1ccc(Cl)cc1Cl (centres undefined) | 32 | n | n | n
O=C(N/N=C/c1cccs1)c1cccnc1 | n | n | n | n
COc1ccccc1-c1nc2s/c(=C\c3cccs3)c(=O)n2n1 | n | n | n | n
COc1ccc(CCn2c(N)cc(=O)[nH]c2=O)cc1OC | n | n | n | n
COc1ccc(/C=C2\Sc3ccc(C(=O)N4CCCC4)cc3N(C)C2=O)cc1OC | n | n | 52.7 | n
COCCN(C(=O)COC(=O)CCS(=O)(=O)c1ccccc1)c1c(N)n(Cc2ccccc2)c(=O)[nH]c1=O | n | n | n | n
Cc1cc(OCC(=O)C(C)(C)C)c2c(-c3ccccc3)cc(=O)oc2c1 | n | n | n | 297.0
